M5 PAM = positive allosteric modulators of human muscarinic M5 receptor. CHO-K1 hM5, Fluo-8 calcium, ACh EC20 PAM; 0% = ACh EC20, 100% = ACh EC100. P08912. 0.3% of 360,000 active. activation, % at 3 µM;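 active means activation above the run cutoff, the mean activation of all test compounds plus 3 SD, cut at about 18% in these data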
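Probe or stimulus: acetylcholine, EC20 level; Assay system: human M5 receptor in CHO-K1 cells; Schedule: compound preincubation 140 s before EC20 acetylcholine addition; Technique: intracellular calcium via Fluo-8 fluorescence; Dosing: single-point, 3 µM nominal; Read-out basis: percent activation from peak-over-basal fluorescence ratio, scaled EC20-to-EC100 acetylcholine; Repeats: one well per compound, no replicates.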
CHRM4 antagonist = antagonists of human muscarinic M4 receptor (CHRM4); 0.73% of 360,000 active; AID 624125; CHO-hM4 cells, ACh EC80, Fluo-8 calcium fluorescence; P08173; inhibition, % at 3 µM;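 active means inhibition above its plate's cutoff, the mean inhibition of sample wells plus 3 SD, cut at about 27% in these data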;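 further: 0% = acetylcholine EC80 with DMSO and 100% = DMSO without agonist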
CHRM5 agonist = agonists of human muscarinic M5 receptor (CHRM5) | P08912 | CHO-K1 hM5 cells, Fluo-8 calcium fluorescence; 0% DMSO wells, 100% maximal acetylcholine response | activation, % at 3 µM | 0.19% of 360,000 active;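 active means activation above the run's mean over test compounds plus 3 SD, cut at about 23% in these data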;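 further: signal is peak over basal fluorescence ratio across the kinetic read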
CHRM4 agonist = agonists of human muscarinic M4 receptor (CHRM4) | P08173 | 0.14% of 360,000 active | CHO-K1 hM4/Gqi5, Fluo-8 calcium fluorescence; vehicle 0%, full acetylcholine response 100% | activation, % at 3 µM;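 active means activation above the run mean over all test wells plus 3 SD, cut at about 32% in these data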;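 further: peak over basal fluorescence ratio per well then scaled between controls; 0% = DMSO wells and 100% = acetylcholine at EC100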
M5 antag = blocks acetylcholine activation of human M5 receptor. inhibition, % at 3 µM. CHO-hM5 cells, Fluo-8 calcium fluorescence, ACh EC80. P08912. 0.59% of 360,000 active. AID 624040;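 active means inhibition above a per-plate cutoff, the mean of that plate's test compounds plus 3 SD, cut at about 27% in these data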;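 further: 0% = acetylcholine EC80 with DMSO and 100% = DMSO without agonist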
M4 PAM = positive allosteric modulators of human muscarinic M4 receptor; activation, % at 3 µM; P08173; CHO-K1 hM4/Gqi5, Fluo-8 calcium fluorescence, ACh EC20; 0% = ACh EC20, 100% = maximal ACh; 0.4% of 360,000 active;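 active means activation above its plate's cutoff, the mean activation of sample wells plus 3 SD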
* hit, by the source's call. Sampled rows, rich in hits. Any-hit rate of the full collection: about 1.9%.

Screening O=C(Nc1nnc(COc2ccccc2)s1)c1ccco1 returned M5 PAM 1.5, CHRM4 antagonist -7.5, CHRM5 agonist 0.4, CHRM4 agonist 2.5, M5 antag -2.3 and M4 PAM 16.2*.
`CC1CCCCN1CC(=O)Nc1ccc(Oc2ccccc2)cc1` (stereo not given) gave M5 PAM -14.4, CHRM4 antagonist 57.4*, CHRM5 agonist -12.9, CHRM4 agonist 1.9, M5 antag -3.1 and M4 PAM -14.9.
`CC(C)(C)c1ccc(S(=O)(=O)NC(=O)C2(C)CCN2C(=O)C2CC2)cc1` (stereo not given) gave M5 PAM 7.3, CHRM4 antagonist -8.0, CHRM5 agonist -0.5, CHRM4 agonist 0.8, M5 antag -0.6 and M4 PAM 5.7.
`COc1ccc(C2CC3(CC(C)(C)NC(SC)=N3)Oc3cc(O)cc(C)c32)cc1` (stereo not given) gave M5 PAM -7.9, CHRM4 antagonist -7.2, CHRM5 agonist 5.2, CHRM4 agonist 48.9*, M5 antag 1.1 and M4 PAM -8.3.
CCCc1cc(CN(C)C(=O)c2ccc(OC3CCN(C(C)=O)CC3)c(OC)c2)[nH]n1 was read as M5 PAM 5.3, CHRM4 antagonist -8.0, CHRM5 agonist 0.3, CHRM4 agonist 1.0, M5 antag -11.1 and M4 PAM 11.8.
CCCCNC(=O)C1(C)CCCCN1C(=O)c1ccc(OC)c(C(F)(F)F)c1 (stereo not given) was read as M5 PAM 0.5, CHRM4 antagonist -0.8, CHRM5 agonist -0.5, CHRM4 agonist 0.6, M5 antag -6.9 and M4 PAM -3.2.
`CCCNC(=O)C1(C)CCN(Cc2cc(-c3ccccc3)on2)C1` (stereo not given) gave M5 PAM -0.7, CHRM4 antagonist 7.1, CHRM5 agonist 0.9, CHRM4 agonist 0.8, M5 antag 8.2 and M4 PAM -2.6.
For CCOc1cc(OCC)cc(C(=O)N2CCC[C@@H]2C(=O)N2CCC[C@H]2C(=O)NCc2ccncc2)c1 the results were M5 PAM 11.7, CHRM4 antagonist -6.0, CHRM5 agonist 3.3, CHRM4 agonist 2.7, M5 antag -11.4 and M4 PAM 8.2.
CCCCCc1ccc(OCCCC[n+]2ccc(C)cc2)c(CCCCC)c1 was read as M5 PAM -31.3, CHRM4 antagonist 48.1*, CHRM5 agonist -16.8, CHRM4 agonist 10.7, M5 antag 21.8 and M4 PAM -24.4.
CCN1C(=O)[C@H]2[C@@H](c3ccc(C)cc3)N3C(=O)N(c4ccc(OC)cc4)C(=O)[C@@]3(Cc3ccc(Cl)cc3)[C@H]2C1=O was read as M5 PAM 4.8, CHRM4 antagonist -11.5, CHRM5 agonist 1.0, CHRM4 agonist 4.0, M5 antag -1.1 and M4 PAM 31.2*.
`Nc1ccc2nc3c(=O)n(CCc4ccccc4)c(=O)[nH]c3nc2c1` gave M5 PAM -31.4, CHRM4 antagonist 17.7, CHRM5 agonist 165.2*, CHRM4 agonist 44.9*, M5 antag 32.7* and M4 PAM -17.6.
`Cc1nc(NC(=O)c2ccco2)sc1-c1csc(Nc2ccc(Cl)cc2)n1` gave M5 PAM 5.7, CHRM4 antagonist 0.5, CHRM5 agonist 43.3*, CHRM4 agonist 0.8, M5 antag 17.5 and M4 PAM 4.7.
For CCOc1ccc(/C=N\NC(=O)CC(=O)NCCc2ccccc2)cc1 the results were M5 PAM 5.9, CHRM4 antagonist 4.6, CHRM5 agonist -3.5, CHRM4 agonist 0.5, M5 antag -1.4 and M4 PAM -3.1.
`NCCCC[C@H]1CN=C(N)N1CCC12CC3CC(CC(C3)C1)C2` gave M5 PAM -9.3, CHRM4 antagonist 53.5*, CHRM5 agonist -12.0, CHRM4 agonist 2.6, M5 antag 13.7 and M4 PAM -14.4.
`O=CNc1cc(-c2ccoc2)cn2c(-c3ccc(F)cc3)cnc12` gave M5 PAM 4.5, CHRM4 antagonist 0.9, CHRM5 agonist 0.6, CHRM4 agonist 2.3, M5 antag -6.5 and M4 PAM 5.5.

Source: PubChem
